Consider three molecules from paper PMC4452166 (Cancer Science, 2015).

The test system of one series is AGS cells. The experiment in a line: MTT cytotoxicity assay, AGS. The class given is cell-based, human. Conditions: for IC50: read-out: IC50 (cytotoxicity), 48 h. The method, boiled down: (§1)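 Human epithelia-derived lines grown in 10% FBS media at 37°C, 5% CO2: FLC-4 in DMEM/F12, MCF7 in Eagle's MEM + 10 μg/mL insulin, HCT116 in McCoy's 5A, AGS/HEK293 in DMEM, TE4 in RPMI. Cells seeded 24 h before test compound, then exposed 48 h at 37°C. MTT 4 h; overnight solubilisation (DMF/acetic acid/HCl/SDS); OD 570 nm. n = 3. IC20 reported as maximum tolerated concentration.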
For orientation: Tetrazolium dyes change colour on reduction, which living cells bring about.

In series [1] the test system is low TC4ATS-Cd-sensitive leukemia cell lines and epithelia-derived cell lines except for HEK293. In kind it is cell-based, human. Conditions: 50 μM, 24 h, western blot. For orientation: In western blotting, separated proteins are transferred to a membrane and probed.
Another series deals with HEK293 cells. Put plainly: MTT cytotoxicity assay, HEK293. In kind it is cell-based, human. The following applies: for IC50: read-out: IC50 (cytotoxicity), HEK293, 48 h. In outline:
as §1

A further series concerns HCT116 cells. The experiment in a line: MTT cytotoxicity assay, HCT116. In kind it is cell-based, human. The following applies: for IC50: read-out: IC50 (cytotoxicity), HCT116, 48 h. The method, boiled down:
as §1

For series [2], the system named is Jurkat cells. The experiment in a line: Western blot of activated caspase-3 and cleaved PARP, Jurkat. The class given is cell-based, human. Conditions: 24 h. The method, boiled down:
(§2)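 Leukemia cells treated with test compound for 24 h. Equal protein run on reducing SDS-PAGE and transferred to PVDF. Blocked in 1% skim milk; probed for activated caspase-3, cleaved PARP and β-actin; peroxidase secondary antibody; ECL detection.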

In another series the test system is PEER cells. Put plainly: MTT cytotoxicity assay, PEER. Conditions: read-out: IC50 (cytotoxicity), 48 h. The class given is cell-based, human. In outline: (§3)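 Leukemia lines kept in RPMI medium with 10% FBS and antibiotics, 37°C, 5% CO2. Cells plated directly with test compound and incubated 48 h at 37°C. MTT added for 4 h; formazan dissolved overnight at room temperature in extraction solution (40% dimethylformamide, 2% acetic acid, 0.03 M HCl, 20% SDS); OD 570 nm. Means ± SD, n = 3.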

Series [3] concerns Jurkat cells. The experiment in a line: Lactate dehydrogenase. In kind it is cell-based, human. Conditions: 48 h.
Series [4] relates to Jurkat cells. The experiment in a line: MTT cytotoxicity assay, Jurkat. The following applies: read-out: IC50 (cytotoxicity), 48 h. In kind it is cell-based, human. The method, boiled down:
as §3

Another series relates to FLC-4 cells. The experiment in a line: MTT cytotoxicity assay, FLC-4. The class given is cell-based, human. The following applies: for IC50: read-out: IC50 (cytotoxicity), FLC-4, 48 h. In outline:
as §1

The test system of the next series is HUT78 cells. Put plainly: MTT cytotoxicity assay, HUT78. Conditions: read-out: IC50 (cytotoxicity), HUT78, 48 h. The class given is cell-based, human. In outline: as §3
The test system of series [5] is Jurkat cells. The experiment in a line: Jurkat xenograft model in SCID mice. In kind it is in vivo. Conditions: for tumor weight vs vehicle: day 35 after inoculation; for Survival: tumor-bearing SCID mice. In outline:
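Six-week-old female SCID mice inoculated s.c. with 5 × 10^7 Jurkat cells. From day 20, mice received saline vehicle, test compound 13 mg/kg (13 μmol/kg) or CdCl2 3 mg/kg (13 μmol/kg) i.p. three times weekly for 2 weeks, n = 5 per group. Body weight and tumor size taken three times weekly; volume = long × short² × 1/2. Killed on day 35; tumors, liver, kidney, spleen and lung weighed. Student's t-test.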

Another series deals with HL-60 cells. Put plainly: MTT cytotoxicity assay, HL-60. In kind it is cell-based, human. The following applies: read-out: IC50 (cytotoxicity), HL-60, 48 h. In outline: as §3
The test system of a further series is MCF7 cells. The experiment in a line: MTT cytotoxicity assay, MCF7. The class given is cell-based, human. Conditions: for IC50: read-out: IC50 (cytotoxicity), MCF7, 48 h. In outline:
as §1

In a further series the test system is TE4 cells. The experiment in a line: MTT cytotoxicity assay, TE4. In kind it is cell-based, human. Conditions: for IC50: read-out: IC50 (cytotoxicity), TE4, 48 h. In outline:
as §1

Series [6] has as its system HPB-ALL cells. The experiment in a line: MTT cytotoxicity assay, HPB-ALL. Conditions: read-out: IC50 (cytotoxicity), 48 h. The class given is cell-based, human. The method, boiled down:
as §3

Series [7] concerns caspase-3 in Jurkat cells. Put plainly: Caspase-3 activity assay with fluorogenic substrate in cell lysates. Conditions: Ac-DEVD-MCA substrate. In kind it is cell-based, human.
The test system of the next series is JKT-beta-del cells. Put plainly: MTT cytotoxicity assay, JKT-beta-del. Conditions: read-out: IC50 (cytotoxicity), 48 h. In kind it is cell-based, human. In outline: as §3
For series [8], the system named is HPB-ALL cells. Put plainly: Western blot of activated caspase-3 and cleaved PARP, HPB-ALL. The class given is cell-based, human. The following applies: 50 μM, 24 h. In outline:
as §2

For series [9] the following is noted: in vivo; cited from earlier work.
[10] abbreviates: 13 μmol/kg i.p. three times weekly for 2 weeks.

In the case of “cadmium-coordinated thiacalix[4]arene tetrasulfate [TC4ATS-Cd]”, the IC50 – broadly, the midpoint of a concentration-inhibition curve – in the series with AGS cells amounted to 947 µM; in the series on HEK293 cells, 15 µM; with HCT116 cells, 1500 µM; in the series with PEER cells, 144 µM; with Jurkat cells [4] it was 6.9 µM; in the series with FLC-4 cells, 2450 µM. For the same molecule, the IC50 was determined as 35 µM in the series with HUT78 cells; 81 µM with HL-60 cells; 2210 µM in the series with MCF7 cells; 2130 µM in the series with TE4 cells; 17 µM with HPB-ALL cells [6]; 275 µM in the series with JKT-beta-del cells. For the same molecule, the IC20 stood at 505 µM in the series on AGS cells (read-out: maximum tolerated concentration (=IC20 value), 48 h); 6.8 µM in the series on HEK293 cells (read-out: maximum tolerated concentration (=IC20 value), HEK293, 48 h); 280 µM with HCT116 cells (read-out: maximum tolerated concentration (=IC20 value), HCT116, 48 h); 667 µM in the series on FLC-4 cells (read-out: maximum tolerated concentration (=IC20 value), FLC-4, 48 h); 1330 µM in the series with MCF7 cells (read-out: maximum tolerated concentration (=IC20 value), MCF7, 48 h); 454 µM in the series on TE4 cells (read-out: maximum tolerated concentration (=IC20 value), TE4, 48 h). The “apoptotic events (caspase-3 activation, PARP cleavage)” value in series [1] is listed as “not elicited”. Also, in the series on Jurkat cells [2], the “cleavage of PARP” value was “consistently and markedly upregulated”. Also, the “levels of activated caspase-3 protein” value with Jurkat cells [2] is given as “upregulated”. Besides, the LDH release result with Jurkat cells [3] is recorded as “increased LDH release from Jurkat cells in a dose-dependent manner”. Further, the “body weight changes vs vehicle” value with Jurkat cells [5] (setting [10]) is “no significant difference”. In addition, the “renal atrophy (relative kidney weight)” value with Jurkat cells [5] (setting [10]) is given as “no significant atrophy”. In addition, in the series with Jurkat cells [5] (setting [10]), the “tumor weight vs vehicle” value is listed as “significantly lower”. Also, the “tumor growth of Jurkat cells” value in the series with Jurkat cells [5] (13 mg/kg, xenograft model in mice) was “significantly suppressed”. In addition, the Survival in the series on Jurkat cells [5] (setting [10]) is recorded as 5/5. The caspase-3 proteolytic activity entry in series [7] was “increased its proteolytic activity”. In the series on HPB-ALL cells [8], the “caspase-3 activation and cleavage of PARP” value is on record as “induced”.
As for `[Cl][Cd][Cl]` [CdCl2, Cadmium chloride, reference compound], the IC50 with AGS cells was 60 µM; in the series with HEK293 cells, 1.9 µM; in the series on HCT116 cells it was 47 µM; in the series with PEER cells, 28 µM; in the series on Jurkat cells [4], 6.5 µM; in the series with FLC-4 cells, 106 µM. Also, the half-inhibitory concentration (IC50) with HUT78 cells came out at 25 µM; with HL-60 cells, 27 µM; with MCF7 cells, 36 µM; with TE4 cells it was 129 µM; in the series with HPB-ALL cells [6] it was 9.8 µM; in the series on JKT-beta-del cells, 30 µM. Besides, the “apoptotic events (caspase-3 activation, PARP cleavage)” value in [1] is reported as “not elicited”. Further, the “renal atrophy (relative kidney weight)” value with Jurkat cells [5] (setting [10]) was “notably induced renal atrophy”. For the same molecule, the “tumor weight vs vehicle” value in the series with Jurkat cells [5] (setting [10]) is given as “non-significant decrease”. Besides, the Survival in the series on Jurkat cells [5] (setting [10]) is 3/5. For the same molecule, in the series with HPB-ALL cells [8], the “caspase-3 activation and cleavage of PARP” value was “induced”.
As for `O=S(=O)(O)c1cc2c(O)c(c1)Cc1cc(S(=O)(=O)O)cc(c1O)Cc1cc(S(=O)(=O)O)cc(c1O)Cc1cc(S(=O)(=O)O)cc(c1O)C2` [C4ATS, p-tetrasulfonated calix[4]arene], in series [9], the “dose without toxic effects, acute toxicity” value is not below 100 mg/kg.
